According to ChEMBL document CHEMBL3259617, “Design, synthesis, and biological evaluation of (e)-3,4-dihydroxystyryl aralkyl sulfones and sulfoxides as novel multifunctional neuroprotective agents” (J Med Chem, 2014):
Active and inactive are the calls of the source. The rule behind the calls is not given here.

Key:
[1] = system: Radical scavenging activity; assay: Antioxidant activity assessed as DPPH free radical scavenging effect after 30 mins by spectrophotometric analysis; type: functional
How it was run: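 Compounds and DPPH both in ethanol; equal volumes of test solution and 0.2 mM DPPH solution mixed; control was ethanol plus DPPH. Tested over 1−50 μM. Inhibition % = (A₀ − A_c)/A₀ × 100; IC50 by linear regression. Triplicate wells, three independent runs; vitamin C as reference.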

PC-12 [2] = assay: Neuroprotective activity against H2O2-induced damage in rat PC12 cells assessed as cell viability at 5 uM preincubated for 3 hrs followed by H2O2 challenge measured after 5 hrs by MTT assay; type: functional, cell-based
How it was run: (§1)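 PC12 cells in high-glucose DMEM with 10% FBS, 5% horse serum and antibiotics, 37 °C, 5% CO₂, seeded at 4 × 10⁵ cells mL⁻¹. Pretreated 3 h with compounds (DMSO, diluted in medium), then challenged with H₂O₂ at final 500 μM for 5 h. MTT absorbance at 570 nm; viability relative to untreated cells (100%); mean ± SD, n = 3.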

PC-12 [3] = assay: Neuroprotective activity against 6-OHDA-induced damage in rat PC12 cells assessed as cell viability at 40 uM preincubated for 3 hrs followed by 6-OHDA challenge measured after 48 hrs by MTT assay; type: functional, cell-based
How it was run: (§2)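 PC12 cells grown in high-glucose DMEM with 10% FBS, 5% horse serum and penicillin/streptomycin, 5% CO₂, 37 °C. Seeded at 4 × 10⁵ cells mL⁻¹. Compounds (DMSO stock diluted in medium) applied for 3 h, then 6-OHDA at final 400 μM for 48 h. MTT read at 570 nm; viability given as % of untreated cells; mean ± SD, n = 3.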

[4] = Antineuroinflammatory activity in mouse BV2 cells assessed as inhibition of LPS-induced nitric oxide production preincubated for 3 hrs followed by LPS challenge measured after 24 hrs by Griess assay; type: functional, cell-based; conditions: BV-2
How it was run: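 BV2 microglia grown in high-glucose DMEM with 10% FBS and penicillin/streptomycin, 5% CO₂, 37 °C. Seeded at 4 × 10⁵ cells mL⁻¹. Compounds in DMSO, diluted in medium, added for 3 h before LPS (final 100 nM). Nitrite in medium read with an NO assay kit at 540 nm after 24 h. Inhibition calculated against the LPS-only and normal controls. IC50 obtained by linear regression.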

[5] = Cytotoxicity against mouse BV2 cells assessed as cell viability by MTT assay; type: cell-based, BV-2; design: concentration or dose not given beside the values; conditions: read-out: Activity
[6] = Permeability of the compound at 5 mg/mL after 18 hrs by PAMPA; type: physicochemical; conditions: read-out: permeability
PC-12 [7] = assay: Neuroprotective activity against H2O2-induced damage in rat PC12 cells assessed as cell viability at 2.5 uM preincubated for 3 hrs followed by H2O2 challenge measured after 5 hrs by MTT assay; type: functional, cell-based; how it was run: as §1
PC-12 [8] = assay: Neuroprotective activity against 6-OHDA-induced damage in rat PC12 cells assessed as cell viability at 5 to 10 uM preincubated for 3 hrs followed by 6-OHDA challenge measured after 48 hrs by MTT assay; type: functional, cell-based; how it was run: as §2

Row | SMILES | IC50 [1] [µM] | Activity (PC-12 [2]) | Activity (PC-12 [3]) | IC50 [4] [µM] | viability [5] [%] | Papp at 18 h, 5 mg/mL [6] [×10⁻⁶ cm/s] | Activity (PC-12 [7]) | Activity (PC-12 [8])
1 | [O-][S+](/C=C/c1ccc(O)c(O)c1)Cc1ccccc1 (stereo unspecified) | 14.7 | Active | Active | 50.3 | > 90 | 4.9 | – | –
2 | [O-][S+](/C=C/c1ccc(O)c(O)c1)CCCc1ccccc1 (stereo unspecified) | 14.4 | Active | Active | 28.6 | > 90 | 9.1 | – | –
3 | O=S(=O)(/C=C/c1ccc(O)c(O)c1)CCc1ccccc1 | 10.5 | Active | Active | 30.6 | > 90 | 5.7 | – | –
4 | O=S(=O)(/C=C/c1ccc(O)c(O)c1)Cc1ccc(Cl)cc1 | 8.8 | Active | Active | 11.7 | > 90 | 3.3 | – | –
5 | COc1ccc(CS(=O)(=O)/C=C/c2ccc(O)c(O)c2)cc1 | 9.1 | Active | Active | 11.9 | > 90 | 6.4 | – | –
6 | [O-][S+](/C=C/c1ccc(O)c(O)c1)Cc1ccc(C(F)(F)F)cc1 (stereo unspecified) | 7.8 | Active | Active | 15.5 | > 90 | 4.2 | – | –
7 | O=S(=O)(/C=C/c1ccc(O)c(O)c1)CCCc1ccccc1 | 9.9 | Active | Active | 10.5 | > 90 | 4.1 | Active | –
8 | COc1ccc(C[S+]([O-])/C=C/c2ccc(O)c(O)c2)cc1 (stereo unspecified) | 11.5 | Active | Active | 33 | > 90 | 4.3 | – | –
9 | O=S(=O)(/C=C/c1ccc(O)c(O)c1)CCCCc1ccccc1 | 17.2 | – | Active | 19.8 | > 90 | 4.1 | – | –
10 | [O-][S+](/C=C/c1ccc(O)c(O)c1)Cc1ccc(Cl)cc1 (stereo unspecified) | 8.1 | Active | Active | 14 | > 90 | 4.1 | – | –
11 | O=S(=O)(/C=C/c1ccc(O)c(O)c1)Cc1ccccc1 | 8.1 | Active | Active | 11.6 | > 90 | 10.1 | – | –
12 | [O-][S+](/C=C/c1ccc(O)c(O)c1)CCCCc1ccccc1 (stereo unspecified) | 16.2 | – | Active | 36.8 | > 90 | 4.5 | – | –
13 | CC(C)(C)c1ccc(C[S+]([O-])/C=C/c2ccc(O)c(O)c2)cc1 (stereo unspecified) | 9.9 | Active | inactive | 9.3 | > 90 | 5.8 | – | –
14 | [O-][S+](/C=C/c1ccc(O)c(O)c1)CCc1ccccc1 (stereo unspecified) | 11.6 | – | Active | 42.6 | > 90 | 5 | – | Active
15 | O=S(=O)(/C=C/c1ccc(O)c(O)c1)Cc1ccc(C(F)(F)F)cc1 | 5.8 | Active | Active | 15.9 | > 90 | 4.3 | – | Active
16 | O=C(/C=C/c1ccc(O)c(O)c1)OCCc1ccccc1 | – | Active | Active | – | – | – | Active | Active
17 | CC(C)(C)c1ccc(CS(=O)(=O)/C=C/c2ccc(O)c(O)c2)cc1 | 9.5 | Active | inactive | 12.6 | > 90 | 4.7 | Active | –
